ChEMBL document CHEMBL1126715, “Synthesis and tissue distribution of (m-[125I]iodobenzyl)trozamicol ([125I]MIBT): potential radioligand for mapping central cholinergic innervation” (J Med Chem, 1993)

Key:
[1] = species on record: Rattus norvegicus; experiment: Tissue distribution in rat heart after 30 minutes (n=3); format: ADME, organism-based; conditions: in vivo, 0.5 h
Outline: (§1)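 Male Wistar rats (200-350 g) under ether, iv [125I]tracer (3-5 μCi in 0.1 mL 50% aqueous EtOH). At 5, 30, 60 or 180 min, blood taken by cardiac puncture and the rat killed by cardiectomy. Organs weighed and γ-counted against 1:100 dilutions of the injected dose; results in % injected dose/g, with range.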

[2] = species on record: Rattus norvegicus; experiment: Tissue distribution in rat heart after 5 minutes (n=3); format: ADME, organism-based; conditions: in vivo
Outline: (§2)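 Male Wistar rats (200-350 g) under ether anesthesia; radiotracer (3-5 μCi in 0.1 mL 50% aqueous ethanol) given iv. At 5, 30, 60 and 180 min, blood was drawn by cardiac puncture and animals were killed by cardiectomy. Organs were weighed and γ-counted against a 1:100 dilution of the injected dose. Results are given as % injected dose/g tissue; ratios are taken between tissue levels.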

[3] = species on record: Rattus norvegicus; experiment: Tissue distribution in rat kidney after 180 minutes (n=3); format: ADME, organism-based; conditions: in vivo, 3 h; outline: as §2
[4] = species on record: Rattus norvegicus; experiment: Tissue distribution in rat kidney after 30 minutes (n=3); format: ADME, organism-based; conditions: in vivo, 0.5 h; outline: as §2
[5] = species on record: Rattus norvegicus; experiment: Tissue distribution in rat kidney after 5 minutes (n=3); format: ADME, organism-based; conditions: in vivo; outline: as §2
[6] = species on record: Rattus norvegicus; experiment: Tissue distribution in rat kidney after 60 minutes (n=3); format: ADME, organism-based; conditions: in vivo, 1 h; outline: as §2
[7] = species on record: Rattus norvegicus; experiment: Tissue distribution in rat liver after 180 minutes (n=3); format: ADME, organism-based; conditions: in vivo, 3 h; outline: as §1
[8] = species on record: Rattus norvegicus; experiment: Tissue distribution in rat liver after 30 minutes (n=3); format: ADME, organism-based; conditions: in vivo, 0.5 h; outline: as §2
[9] = species on record: Rattus norvegicus; experiment: Tissue distribution in rat liver after 5 minutes (n=3); format: ADME, organism-based; conditions: in vivo; outline: as §1
[10] = species on record: Rattus norvegicus; experiment: Tissue distribution in rat liver after 60 minutes (n=3); format: ADME, organism-based; conditions: in vivo, 1 h; outline: as §2
[11] = species on record: Rattus norvegicus; experiment: Tissue distribution in rat lung after 180 minutes (n=3); format: ADME, organism-based; conditions: in vivo, 3 h; outline: as §1
[12] = species on record: Rattus norvegicus; experiment: Tissue distribution in rat lung after 30 minutes (n=3); format: ADME, organism-based; conditions: in vivo, 0.5 h; outline: as §2
[13] = species on record: Rattus norvegicus; experiment: Tissue distribution in rat lung after 60 minutes (n=3); format: ADME, organism-based; conditions: in vivo, 1 h; outline: as §2
[14] = species on record: Rattus norvegicus; experiment: Tissue distribution in rat muscle after 180 minutes (n=3); format: ADME, organism-based; conditions: in vivo, 3 h; outline: as §2
[15] = species on record: Rattus norvegicus; experiment: Tissue distribution in rat muscle after 30 minutes (n=3); format: ADME, organism-based; conditions: in vivo, 0.5 h; outline: as §1
[16] = species on record: Rattus norvegicus; experiment: Tissue distribution in rat muscle after 5 minutes (n=3); format: ADME, organism-based; conditions: in vivo; outline: as §2
[17] = species on record: Rattus norvegicus; experiment: Tissue distribution in rat muscle after 60 minutes (n=3); format: ADME, organism-based; conditions: in vivo, 1 h; outline: as §1
[18] = species on record: Rattus norvegicus; experiment: Tissue distribution in rat spleen after 180 minutes (n=3); format: ADME, organism-based; conditions: in vivo, 3 h; outline: as §2
[19] = species on record: Rattus norvegicus; experiment: Tissue distribution in rat spleen after 30 minutes (n=3); format: ADME, organism-based; conditions: in vivo, 0.5 h; outline: as §2
[20] = species on record: Rattus norvegicus; experiment: Tissue distribution in rat spleen after 5 minutes (n=3); format: ADME, organism-based; conditions: in vivo; outline: as §1
[21] = species on record: Rattus norvegicus; experiment: Tissue distribution in rat spleen after 60 minutes (n=3); format: ADME, organism-based; conditions: in vivo, 1 h; outline: as §2
[22] = species on record: Rattus norvegicus; experiment: Tissue distribution in rat thyroid after 180 minutes (n=3); format: ADME, organism-based, Thyroid gland; conditions: in vivo, 3 h; outline: as §2
[23] = species on record: Rattus norvegicus; experiment: Tissue distribution in rat thyroid after 30 minutes (n=3); format: ADME, organism-based, Thyroid gland; conditions: in vivo, 0.5 h; outline: as §2
[24] = species on record: Rattus norvegicus; experiment: Tissue distribution in rat thyroid after 5 minutes (n=3); format: ADME, organism-based, Thyroid gland; conditions: in vivo; outline: as §1
[25] = species on record: Rattus norvegicus; experiment: Tissue distribution in rrat heart after 60 minutes (n=3); format: ADME, organism-based; conditions: in vivo, 1 h; outline: as §2
[26] = species on record: Rattus norvegicus; experiment: Effect of vesamicol on the accumulation in rat thyroid in group 2 (n=3); format: ADME, organism-based, Thyroid gland; conditions: in vivo
Outline: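 Male Wistar rats (n = 4/group) given iv vehicle (100 μL 50% aqueous EtOH) or dl-vesamicol (1.01 μmol/kg); 15 min later iv radiotracer (2.0 μCi in 100 μL 50% aqueous EtOH); killed 30 min post-tracer. Blood by cardiac puncture, organs weighed and γ-counted vs 1:100 injected-dose dilution; % dose/g tissue (range); tissue/blood ratios.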

[27] = species on record: Rattus norvegicus; experiment: Tissue distribution in rat blood after 180 minutes (n=3); format: ADME, organism-based; conditions: in vivo, 3 h; outline: as §2
[28] = species on record: Rattus norvegicus; experiment: Tissue distribution in rat blood after 30 minutes (n=3); format: ADME, organism-based; conditions: in vivo, 0.5 h; outline: as §2
[29] = species on record: Rattus norvegicus; experiment: Tissue distribution in rat blood after 5 minutes (n=3); format: ADME, organism-based; conditions: in vivo; outline: as §2
[30] = species on record: Rattus norvegicus; experiment: Tissue distribution in rat blood after 60 minutes (n=3); format: ADME, organism-based; conditions: in vivo, 1 h; outline: as §1
[31] = species on record: Rattus norvegicus; experiment: Tissue distribution in rat brain after 180 minutes (n=3); format: ADME, organism-based; conditions: in vivo, 3 h; outline: as §1
[32] = species on record: Rattus norvegicus; experiment: Tissue distribution in rat brain after 30 minutes (n=3); format: ADME, organism-based; conditions: in vivo, 0.5 h; outline: as §2
[33] = species on record: Rattus norvegicus; experiment: Tissue distribution in rat brain after 5 minutes (n=3); format: ADME, organism-based; conditions: in vivo; outline: as §2
[34] = species on record: Rattus norvegicus; experiment: Tissue distribution in rat brain after 60 minutes (n=3); format: ADME, organism-based; conditions: in vivo, 1 h; outline: as §2
[35] = species on record: Rattus norvegicus; experiment: Tissue distribution in rat gonads after 180 minutes (n=3); format: ADME, organism-based, Gonad; conditions: in vivo, 3 h; outline: as §2

Q: What does the source list for `O[C@@H]1CCN(Cc2cccc([125I])c2)C[C@H]1N1CCC(c2ccccc2)CC1` (stereo in doubt; (-))?
A: Dose/g [1]: 0.75%; Dose/g [2]: 1.32%; Dose/g [3]: 3.27%; Dose/g [4]: 3.53%; Dose/g [5]: 3.71%; Dose/g [6]: 3.13%; Dose/g [7]: 2.23%; Dose/g [8]: 2.35%; Dose/g [9]: 2.07%; Dose/g [10]: 2.63%; Dose/g [11]: 2.01%; Dose/g [12]: 3.21%; Dose/g [13]: 2.41%; Dose/g [14]: 0.27%; Dose/g [15]: 0.3%; Dose/g [16]: 0.46%; Dose/g [17]: 0.28%; Dose/g [18]: 1.28%; Dose/g [19]: 1.24%; Dose/g [20]: 1.04%; Dose/g [21]: 1.17%; Dose/g [22]: 11.55%; Dose/g [23]: 3.15%; Dose/g [24]: 2.67%; Dose/g [25]: 0.58%; Dose/g [26]: 4.56%; Dose/g [27]: 0.1%; Dose/g [28]: 0.11%; Dose/g [29]: 0.22%; Dose/g [30]: 0.1%; Dose/g [31]: 0.92%; Dose/g [32]: 0.99%; Dose/g [33]: 0.92%; Dose/g [34]: 0.83%; Dose/g [35]: 0.2%
